Test results: ChEMBL document CHEMBL3352716 (ACS Med Chem Lett, 2014)

Assays:
K562 = assay: Antiproliferative activity against human K562 cells assessed as growth inhibition after 72 hrs by MTT assay; type: functional, cell-based; conditions: K562, 72 h
Method in brief: (§1)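 MTT proliferation assay on human K562 leukaemia, MCF-7 breast adenocarcinoma, Bel-7402 hepatocellular carcinoma and MGC-803 gastric cancer cells. Drug exposure 72 h. IC50 is the concentration inhibiting 50% of cell growth. Means ± SD, n = 3.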

MCF7 = assay: Antiproliferative activity against human MCF7 cells assessed as growth inhibition after 72 hrs by MTT assay; type: functional, cell-based; conditions: MCF7, 72 h; method in brief: as §1
[1] = Antiproliferative activity against human Bel7402 cells assessed as growth inhibition after 72 hrs by MTT assay; type: functional, cell-based; conditions: Bel-7402, 72 h; method in brief: as §1
MGC-803 = assay: Antiproliferative activity against human MGC803 cells assessed as growth inhibition after 72 hrs by MTT assay; type: functional, cell-based; conditions: MGC-803, 72 h; method in brief: as §1
SW-620 = assay: Anticancer activity against human SW620 cells by MTT assay; type: functional, cell-based
Method in brief: (§2)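 MTT cytotoxicity run on paired parental and transporter-overexpressing lines: SW620 vs ABCB1-overexpressing SW620/AD300, and NCI-H460 vs ABCG2-overexpressing NCI-H460/MX20. IC50 is the concentration inhibiting 50% of cell growth. Concentrations tested up to 100 μM.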

[2] = Anticancer activity against ABCB1-overexpressing human SW620/AD300 cells by MTT assay; type: functional, cell-based; conditions: SW-620; method in brief: as §2
NCI-H460 = assay: Anticancer activity against human NCI-H460 cells by MTT assay; type: functional, cell-based; method in brief: as §2
[3] = Anticancer activity against ABCG2-overexpressing human NCI-H460/MX20 cells by MTT assay; type: functional, cell-based; method in brief: as §2
[4] = Anticancer activity against human Bel7402 cells assessed as growth inhibition by MTT assay; type: functional, cell-based; conditions: Bel-7402
Method in brief: (§3)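 Toxicity compared on human normal liver L-02 cells and human liver cancer Bel-7402 cells run side by side. Survival curves by MTT after 72 h treatment. IC50 is the concentration inhibiting 50% of cell growth.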

[5] = Cytotoxicity against human L02 cells by MTT assay; type: cell-based; method in brief: as §3
Bel-7402 [6] = assay: Selectivity index, ratio of IC50 for human L02 cells to ratio of IC50 for human Bel-7402 cells; type: functional
Method in brief: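 Selectivity index is IC50 on normal L-02 liver cells divided by IC50 on Bel-7402 tumour cells. Both IC50 values come from MTT survival curves after 72 h exposure.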

[7] = Cell cycle arrest in human Bel7402 cells assessed as cells at G1 phase at 0.125 uM after 48 hrs by propidium iodide staining-based flow cytometric analysis (reference value: 39.66%); type: functional; conditions: Bel-7402
[8] = Cell cycle arrest in human Bel7402 cells assessed as cells at S phase at 0.125 uM after 48 hrs by propidium iodide staining-based flow cytometric analysis (reference value: 40.82%); type: functional; conditions: Bel-7402
[9] = Cell cycle arrest in human Bel7402 cells assessed as cells at G2 phase at 0.125 uM after 48 hrs by propidium iodide staining-based flow cytometric analysis (reference value: 19.52%); type: functional; conditions: Bel-7402
[10] = Cell cycle arrest in human Bel7402 cells assessed as cells at G1 phase at 0.25 uM after 48 hrs by propidium iodide staining-based flow cytometric analysis (reference value: 39.66%); type: functional; conditions: Bel-7402
[11] = Cell cycle arrest in human Bel7402 cells assessed as cells at S phase at 0.25 uM after 48 hrs by propidium iodide staining-based flow cytometric analysis (reference value: 40.82%); type: functional; conditions: Bel-7402
[12] = Cell cycle arrest in human Bel7402 cells assessed as cells at G2 phase at 0.25 uM after 48 hrs by propidium iodide staining-based flow cytometric analysis (reference value: 19.52%); type: functional; conditions: Bel-7402
[13] = Cell cycle arrest in human Bel7402 cells assessed as cells at G1 phase at 0.5 uM after 48 hrs by propidium iodide staining-based flow cytometric analysis (reference value: 39.66%); type: functional; conditions: Bel-7402
[14] = Cell cycle arrest in human Bel7402 cells assessed as cells at S phase at 0.5 uM after 48 hrs by propidium iodide staining-based flow cytometric analysis (reference value: 40.82%); type: functional; conditions: Bel-7402
[15] = Cell cycle arrest in human Bel7402 cells assessed as cells at G2 phase at 0.5 uM after 48 hrs by propidium iodide staining-based flow cytometric analysis (reference value: 19.52%); type: functional; conditions: Bel-7402
Bel-7402 [16] = assay: Induction of apoptosis in human Bel7402 cells after 48 hrs by Annexin V/propidium iodide staining-based flow cytometric analysis; type: functional, cell-based
Bel-7402 [17] = assay: Induction of apoptosis in human Bel7402 cells assessed as necrotic cells after 48 hrs at 0.125 uM by Annexin V/propidium iodide staining-based flow cytometric analysis (reference value: 1.99%); type: functional
Bel-7402 [18] = assay: Induction of apoptosis in human Bel7402 cells assessed as late apoptotic cells after 48 hrs at 0.125 uM by Annexin V/propidium iodide staining-based flow cytometric analysis (reference value: 5.21%); type: functional
Bel-7402 [19] = assay: Induction of apoptosis in human Bel7402 cells assessed as early apoptotic cells after 48 hrs at 0.125 uM by Annexin V/propidium iodide staining-based flow cytometric analysis (reference value: 0.64%); type: functional
Bel-7402 [20] = assay: Induction of apoptosis in human Bel7402 cells assessed as viable cells after 48 hrs at 0.125 uM by Annexin V/propidium iodide staining-based flow cytometric analysis (reference value: 92.80%); type: functional; conditions: Bel-7402, 48 h, read-out: Activity
Bel-7402 [21] = assay: Induction of apoptosis in human Bel7402 cells assessed as necrotic cells after 48 hrs at 0.25 uM by Annexin V/propidium iodide staining-based flow cytometric analysis (reference value: 1.99%); type: functional
Bel-7402 [22] = assay: Induction of apoptosis in human Bel7402 cells assessed as late apoptotic cells after 48 hrs at 0.25 uM by Annexin V/propidium iodide staining-based flow cytometric analysis (reference value: 5.21%); type: functional
Bel-7402 [23] = assay: Induction of apoptosis in human Bel7402 cells assessed as early apoptotic cells after 48 hrs at 0.25 uM by Annexin V/propidium iodide staining-based flow cytometric analysis (reference value: 0.64%); type: functional
Bel-7402 [24] = assay: Induction of apoptosis in human Bel7402 cells assessed as viable cells after 48 hrs at 0.25 uM by Annexin V/propidium iodide staining-based flow cytometric analysis (reference value: 92.80%); type: functional; conditions: Bel-7402, 48 h, read-out: Activity
Bel-7402 [25] = assay: Induction of apoptosis in human Bel7402 cells assessed as necrotic cells after 48 hrs at 0.5 uM by Annexin V/propidium iodide staining-based flow cytometric analysis (reference value: 1.99%); type: functional
Bel-7402 [26] = assay: Induction of apoptosis in human Bel7402 cells assessed as late apoptotic cells after 48 hrs at 0.5 uM by Annexin V/propidium iodide staining-based flow cytometric analysis (reference value: 5.21%); type: functional
Bel-7402 [27] = assay: Induction of apoptosis in human Bel7402 cells assessed as early apoptotic cells after 48 hrs at 0.5 uM by Annexin V/propidium iodide staining-based flow cytometric analysis (reference value: 0.64%); type: functional
Bel-7402 [28] = assay: Induction of apoptosis in human Bel7402 cells assessed as viable cells after 48 hrs at 0.5 uM by Annexin V/propidium iodide staining-based flow cytometric analysis (reference value: 92.80%); type: functional; conditions: Bel-7402, 48 h, read-out: Activity

In the case of C=C1C(=O)[C@]23[C@H](OC(=O)c4ccc(N(CCCl)CCCl)cc4)[C@H]1CC[C@H]2[C@@]12CO[C@@]3(O)[C@@H](O)[C@@H]1C(C)(C)CC[C@@H]2O, the IC50 (K562) is reported as 1.12 µM, the IC50 (MCF7) is reported as 0.68 µM and the IC50 [1] is reported as 0.5 µM. For the same compound, the IC50 (MGC-803) was 1.09 µM, the IC50 (SW-620) was 1.96 µM and the IC50 [2] was 1.86 µM. For the same compound, the IC50 (NCI-H460) was 2.35 µM, the IC50 [3] was 2.91 µM and the IC50 [4] was 0.5 µM. The IC50 [5] was 4.03 µM, the “Ratio IC50” value (Bel-7402 [6]) was 8.06 and the Activity [7] was 45.6%. It also gave an Activity [8] of 41.3%, an Activity [9] of 13% and an Activity [10] of 45.2%. For the same compound, the Activity [11] was 44.8%, the Activity [12] was 9.98% and the Activity [13] was 52%. The Activity [14] was 43.6%, the Activity [15] was 4.46% and the Activity (Bel-7402 [16]) was “Dose-dependent effect”. It also gave an Activity (Bel-7402 [17]) of 2.12%, an Activity (Bel-7402 [18]) of 10.77% and an Activity (Bel-7402 [19]) of 1.11%. It also gave a viability at 0.125 µM (Bel-7402 [20]) of 87.1%, an Activity (Bel-7402 [21]) of 1.23% and an Activity (Bel-7402 [22]) of 19.85%. It also gave an Activity (Bel-7402 [23]) of 3.14%, a viability at 0.25 µM (Bel-7402 [24]) of 75.8% and an Activity (Bel-7402 [25]) of 1.29%. The Activity (Bel-7402 [26]) was 37.51%, the Activity (Bel-7402 [27]) was 10.53% and the viability at 0.5 µM (Bel-7402 [28]) was 50.7%.
